Calls of active or inactive are those of the source. No cut-off for these calls is given here.
What was measured:
[1] = biological target: T1, Corticotropin-releasing factor receptor 1 (Homo sapiens, UniProt P34998); assay: Displacement of [125I]sauvagine from human recombinant CRF1 receptor expressed in CHO cells; type: cell-based
T1 sequence (P34998 whole entry): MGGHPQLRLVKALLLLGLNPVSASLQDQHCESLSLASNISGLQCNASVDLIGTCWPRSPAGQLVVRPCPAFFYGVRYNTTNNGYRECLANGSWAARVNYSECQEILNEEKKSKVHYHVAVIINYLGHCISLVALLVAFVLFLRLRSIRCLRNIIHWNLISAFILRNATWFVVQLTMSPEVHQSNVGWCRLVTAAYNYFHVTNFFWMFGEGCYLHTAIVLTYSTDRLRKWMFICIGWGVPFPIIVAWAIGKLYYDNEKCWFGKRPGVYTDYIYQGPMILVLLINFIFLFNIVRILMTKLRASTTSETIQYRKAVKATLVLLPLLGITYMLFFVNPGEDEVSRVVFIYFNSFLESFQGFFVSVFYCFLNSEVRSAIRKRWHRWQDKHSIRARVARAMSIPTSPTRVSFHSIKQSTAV

[2] = Oral bioavailability in rat at 10 mg/kg; type: ADME, organism-based; conditions: in vivo
[3] = Volume of distribution at steady state in marmoset at 1 mg/kg, iv or 10 mg/kg, po; type: ADME, organism-based, Callithrix jacchus; conditions: in vivo, read-out: Vdss
Callithrix jacchus [4] = assay: Toxic sedative effect in po dosed marmoset assessed as effect on number of physiological jumps; type: toxicity, organism-based; conditions: in vivo
Meriones unguiculatus [5] = assay: Anxiolytic activity in po dosed Mongolian gerbils forepaw treading model assessed as reduction of time spent in CRF-induced piano playing behavior administered 1 hr before CRF challenge; type: functional, organism-based
[6] = biological target: T1, Corticotropin-releasing factor receptor 1; assay: Antagonist activity at human CRF1 receptor expressed in CHO cells assessed as effect on sauvagine-induced cAMP production; type: functional, cell-based; conditions: read-out: pA2 (converted)
In short: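 CHO cells transfected with human CRF1 receptor; sauvagine concentration-response curves for cAMP were run with increasing antagonist concentrations and analysed by Schild plot (n = 6). Potency was taken as pA2, the concentration that doubles the sauvagine ED50. Antagonist alone, up to 10 µM, was also tested on cAMP without sauvagine.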

Rattus norvegicus = assay: Anxiolytic activity in ip dosed ultrasonic vocalization rat model assessed as reduction of vocalization duration administered 30 mins before ultrasonic vocalizations; type: functional, organism-based
[7] = Half life in rat at 1 mg/kg, iv or 10 mg/kg, po; type: ADME, organism-based; conditions: in vivo
Meriones unguiculatus [8] = assay: Anxiolytic activity in Mongolian gerbils forepaw treading model assessed as reduction of time spent in CRF-induced piano playing behavior at 30 mg/kg, po administered 60 mins before CRF challenge; type: functional, organism-based; parameters: dose 30 mg/kg
Callithrix jacchus [9] = assay: Anxiolytic activity in po dosed marmoset assessed as reduction of number of postures by marmoset human threat test; type: functional, organism-based
[10] = Volume of distribution at steady state in rat at 1 mg/kg, iv or 10 mg/kg, po; type: ADME, organism-based; conditions: in vivo, read-out: Vdss
[11] = biological target: T2, Corticotropin-releasing factor receptor 2 (Homo sapiens) (UniProt Q13324); assay: Antagonist activity at human CRF2 receptor expressed in CHO cells assessed as effect on sauvagine-induced cAMP production; type: functional, cell-based
T2 sequence (whole entry): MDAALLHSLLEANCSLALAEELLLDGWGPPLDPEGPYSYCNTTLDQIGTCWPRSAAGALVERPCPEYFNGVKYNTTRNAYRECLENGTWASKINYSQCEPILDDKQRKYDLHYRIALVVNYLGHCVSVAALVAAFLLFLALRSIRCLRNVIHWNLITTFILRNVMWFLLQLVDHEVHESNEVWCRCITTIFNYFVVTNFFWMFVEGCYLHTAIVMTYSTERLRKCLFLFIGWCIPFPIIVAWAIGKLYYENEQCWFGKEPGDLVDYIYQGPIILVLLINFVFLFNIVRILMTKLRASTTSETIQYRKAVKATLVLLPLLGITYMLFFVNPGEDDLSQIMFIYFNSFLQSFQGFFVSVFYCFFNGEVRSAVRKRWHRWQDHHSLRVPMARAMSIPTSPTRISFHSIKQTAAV
In short: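 CHO cells expressing human CRF2 receptor; cAMP was stimulated with 0.5 nM sauvagine, and the antagonist was tested at concentrations up to 10 µM.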

[12] = Plasma clearance in rat at 1 mg/kg, iv or 10 mg/kg, po; type: ADME, organism-based
[13] = Plasma clearance in marmoset at 1 mg/kg, iv or 10 mg/kg, po; type: ADME, organism-based, Callithrix jacchus
[14] = Ratio of drug level in brain to plasma in gerbil at 10 mg/kg, po after 1 hr; type: ADME, organism-based; parameters: dose 10 mg/kg, route oral; conditions: gerbillinae, brain and plasma
[15] = Oral bioavailability in marmoset at 10 mg/kg; type: ADME, organism-based, Callithrix jacchus; conditions: in vivo
Meriones unguiculatus [16] = assay: Anxiolytic activity in Mongolian gerbils forepaw treading model assessed as reduction of time spent in CRF-induced piano playing behavior at 30 mg/kg, po administered 360 mins before CRF challenge; type: functional, organism-based; parameters: dose 30 mg/kg
Meriones unguiculatus [17] = assay: Anxiolytic activity in Mongolian gerbils forepaw treading model assessed as reduction of time spent in CRF-induced piano playing behavior at 30 mg/kg, po administered 180 mins before CRF challenge; type: functional, organism-based; parameters: dose 30 mg/kg
[18] = Ratio of drug level in brain to plasma in rat at 1 mg/kg, iv after 1 hr; type: ADME, organism-based; parameters: dose 1 mg/kg, route intravenous; conditions: brain and plasma
[19] = Half life in marmoset at 1 mg/kg, iv or 10 mg/kg, po; type: ADME, organism-based, Callithrix jacchus; conditions: in vivo

Row | IC50 [1] | Compound | further results
1 | 1230 nM | Cc1cc(-n2ccc(N3CCNC3=O)n2)c2c(n1)N(c1ccc(OC(C)C)cc1C)CC2 | –
2 | 309 nM | COc1ccc(N2CCc3c(-n4ccc(N5CCNS5(=O)=O)n4)cc(C)nc32)c(C)c1 | –
3 | 3240 nM | COc1ccc(N2CCc3c(-n4ccc(N5CCCS5(=O)=O)n4)cc(C)nc32)c(C)c1 | –
4 | 32.4 nM | Cc1cc(-n2ccc(N3CCNC3=O)n2)c2c(n1)N(c1ccc(C#N)cc1C(F)(F)F)CC2 | –
5 | 120 nM | Cc1cc(-n2ccc(N3CCNC3=O)n2)c2c(n1)N(c1ccc(C#N)cc1OC(F)(F)F)CC2 | –
6 | 794 nM | COc1ccc(N2CCc3c(-n4ccc(N5CCN(C)C5=O)n4)cc(C)nc32)c(C)c1 | –
7 | 145 nM | COc1ccc(N2CCc3c(-n4ccc(N5CCCNC5=O)n4)cc(C)nc32)c(C)c1 | –
8 | 50.1 nM | CCc1cc(C#N)ccc1N1CCc2c(-n3ccc(N4CCNC4=O)n3)cc(C)nc21 | –
9 | 67.6 nM | Cc1cc(-n2ccc(N3CCNC3=O)n2)c2c(n1)N(c1ccc(OC(F)(F)F)cc1C)CC2 | –
10 | 67.6 nM | Cc1cc(-n2ccc(N3CCNC3=O)n2)c2c(n1)N(c1ccc(C#N)cc1C)CC2 | –
11 | 120 nM | COc1ccc(N2CCc3c(-n4ccc(-n5cc[nH]c5=O)n4)cc(C)nc32)c(C)c1 | –
12 | 372 nM | Cc1cc(-n2ccc(N3CCNC3=O)n2)c2c(n1)N(c1ccc(-n3cccn3)cc1C)CC2 | –
13 | 158 nM | Cc1cc(-n2ccc(N3CCNC3=O)n2)c2c(n1)N(c1ccc(Cl)cc1Cl)CC2 | –
14 | 123 nM | COc1ccc(N2CCc3c(-n4ccc(N5CCCC5=O)n4)cc(C)nc32)c(C)c1 | –
15 | 89.1 nM | Cc1cc(-n2ccc(-n3cc[nH]c3=O)n2)c2c(n1)N(c1ccc(C(F)(F)F)cc1C(F)(F)F)CC2 | –
16 | 363 nM | COc1cc(-n2cccn2)ccc1N1CCc2c(-n3ccc(-n4cc[nH]c4=O)n3)cc(C)nc21 | –
17 | 66.1 nM | COc1ccc(N2CCc3c(-n4ccc(N5CCNC5=O)n4)cc(C)nc32)c(C)c1 [EMICERFONT] | bioavailability [2]: 66%; Vd [3]: 4.7 L/kg; Activity (Callithrix jacchus [4]): Non-toxic; Activity (Meriones unguiculatus [5]): Dose-dependent effect; Kb [6]: 72.4 nM; Activity (Rattus norvegicus): Dose-dependent effect; half-life [7]: 1.6 h; Activity (Meriones unguiculatus [8]): Active; Activity (Callithrix jacchus [9]): Dose-dependent effect; Vd [10]: 2.4 L/kg; Activity [11]: inactive; clearance [12]: 19 mL/min/kg; clearance [13]: 16 mL/min/kg; Kp at 1 h [14]: 4.7; bioavailability [15]: 65%; Activity (Meriones unguiculatus [16]): Active; Activity (Meriones unguiculatus [17]): Active; Kp at 1 h [18]: 3.7; half-life [19]: 3.7 h
18 | 316 nM | CCOc1ccc(N2CCc3c(-n4ccc(N5CCNC5=O)n4)cc(C)nc32)c(C)c1 | –
19 | 56.2 nM | COc1ccc(N2CCc3c(-n4ccc(N5CCNC5=O)n4)cc(C)nc32)c(C(F)F)c1 | –
20 | 1950 nM | COc1ccc(N2CCc3c(-n4ccc(N5CCOC5=O)n4)cc(C)nc32)c(C)c1 | –

— ChEMBL document CHEMBL1140209, “Synthesis and pharmacological characterization of novel druglike corticotropin-releasing factor 1 antagonists” (J Med Chem, 2008)
